Data: ChEMBL document CHEMBL1140862, “Berberine analogues as a novel class of the low-density-lipoprotein receptor up-regulators: synthesis, structure-activity relationships, and cholesterol-lowering efficacy” (J Med Chem, 2009)
Calls of active or inactive are those of the source. The calls are words filed in the database; no cut-off is given here.

Columns and labels:
HepG2 [1] = experiment: Induction of LDLR mRNA expression in human HepG2 cells after 12 hrs by RT-PCR assay relative to untreated control; format: functional
Procedure, shortened: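 HepG2 cells kept in RPMI-1640 with 10% FBS, moved 24 h before dosing to 10% LPDS, then at ~80% confluence to RPMI-1640 with 0.5% LPDS plus compound (5.0 µg/mL in table; concentrations as indicated in figure), 12 h, 37 °C. Total RNA reverse-transcribed, TaqMan real-time PCR, comparative CT method with GAPDH reference; fold of untreated cells (=1); mean of three experiments.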

Bel-7402 = experiment: Induction of LDLR […] in human Bel7402 cells after 12 hrs by RT-PCR assay relative to control; format: functional, cell-based
Rattus norvegicus [2] = experiment: Reduction of blood low density lipoprotein cholesterol level in hyperlipidemic Sprague-Dawley rat at 100 mg/kg, po daily twice; format: functional, organism-based; design: dose 100 mg/kg; details: TDE = time-dependent effect
Rattus norvegicus [3] = experiment: Reduction of blood cholesterol level in hyperlipidemic Sprague-Dawley rat at 100 mg/kg, po daily twice; format: functional, organism-based; design: dose 100 mg/kg; details: TDE = time-dependent effect
Rattus norvegicus [4] = experiment: Reduction of blood low density lipoprotein cholesterol level in hyperlipidemic Sprague-Dawley rat at 100 mg/kg, po daily twice for 30 days relative to control; format: functional; design: scale not given: the % may be the effect or the level left
Procedure, shortened: (§1)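 Male Sprague-Dawley rats on HFHC diet 8 weeks, then saline suspension by gavage at 100 (mg/kg)/day, twice daily, 30 days (n = 8; untreated HFHC n = 6; normal-diet controls). Fasted tail-snip blood at end point; total cholesterol and LDL-c by commercial kits; percent reduction versus untreated HFHC control; mean ± SEM.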

Mus musculus [5] = experiment: Reduction of blood low density lipoprotein cholesterol level in hyperlipidemic C57BL/6J mouse at 100 mg/kg, po daily twice for 21 days relative to control; format: functional; design: scale not given: the % may be the effect or the level left
Procedure, shortened: (§2)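 Male C57BL/6J mice fed HFHC diet 8 weeks, then gavaged twice daily (0.2 mL saline suspension) at 100 (mg/kg)/day for 21 days (n = 8; untreated n = 6). Fasted tail-snip blood; total cholesterol and LDL-c by commercial kits relative to untreated control.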

Rattus norvegicus [6] = experiment: Induction of HMG-CoA reductase mRNA expression in hyperlipidemic Sprague-Dawley rat liver at 100 mg/kg, po daily twice for 30 days by RT-PCR; format: functional, organism-based; design: dose 100 mg/kg
Procedure, shortened: (§3)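 Male Sprague-Dawley rats (180 ± 10 g) fed HFHC diet (2% cholesterol, 10% yolk powder, 15% lard, 0.2% sodium cholate) 8 weeks, then gavaged with compound suspended in saline, 100 (mg/kg)/day, twice daily, 30 days (n = 8; untreated n = 6). Liver RNA, TaqMan real-time RT-PCR, comparative CT with GAPDH; fold of untreated HFHC control.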

[7] = Elimination half life in po dosed human; format: ADME, organism-based; details: in vivo, read-out: beta t1/2 (converted)
Mus musculus [8] = experiment: Reduction of blood cholesterol level in hyperlipidemic C57BL/6J mouse at 100 mg/kg, po daily twice for 21 days relative to control; format: functional; design: scale not given: the % may be the effect or the level left; procedure, shortened: as §2
HepG2 [9] = experiment: Induction of LDLR protein expression in human HepG2 cells at 10 ug/mL after 12 hrs by flow cytometry; format: functional, cell-based
Procedure, shortened: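 HepG2 cells in LPDS medium treated 12 h with 10 µg/mL compound, detached, fixed in 2% paraformaldehyde at 4 °C overnight, blocked, stained on ice 1 h with rabbit polyclonal anti-LDLR (1:25), then FITC goat anti-rabbit IgG (1:50) 30 min; normal rabbit IgG background control; cell-surface fluorescence by flow cytometry.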

Rattus norvegicus [10] = experiment: Reduction of blood cholesterol level in hyperlipidemic Sprague-Dawley rat at 100 mg/kg, po daily twice for 30 days relative to control; format: functional; design: scale not given: the % may be the effect or the level left; procedure, shortened: as §1
Rattus norvegicus [11] = experiment: Induction of LDLR mRNA expression in hyperlipidemic Sprague-Dawley rat liver at 100 mg/kg, po daily twice for 17 days by RT-PCR relative to control; format: functional, organism-based; design: dose 100 mg/kg
Procedure, shortened: (§4)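 Hyperlipidemic male Sprague-Dawley rats (HFHC diet 8 weeks) untreated (n = 6) or gavaged twice daily with saline suspension at 100 or 300 (mg/kg)/day (n = 8 each) for 17 days. Liver total RNA, real-time RT-PCR for LDLR, GAPDH-normalized, fold of HFHC group (=1); mean ± SE, one-way ANOVA.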

Mus musculus [12] = experiment: Induction of LDLR mRNA expression in hyperlipidemic C57BL/6J mouse liver at 100 mg/kg, po daily twice for 21 days by RT-PCR relative to control; format: functional
Procedure, shortened: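 Male C57BL/6J mice (21 ± 2 g) fed HFHC diet 8 weeks, then gavaged twice daily with saline suspension at 100 (mg/kg)/day for 21 days (n = 8; untreated n = 6). Liver LDLR mRNA by TaqMan real-time RT-PCR, comparative CT with GAPDH, relative to untreated control.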

Mus musculus [13] = experiment: Acute toxicity in Kunming mouse assessed as liver damage upto 5000 mg/kg, po after 14 days by hematoxylin and eosin staining; format: organism-based; design: dose 5000 mg/kg, route oral; details: in vivo, 336 h
Procedure, shortened: (§5)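 Male Kunming mice (19 ± 1 g), six per group, given a single oral dose of saline (control) or compound at 250, 1000 or 5000 mg/kg. Animals weighed daily and monitored 14 days. Then sacrificed; liver, kidney, heart, lung, brain and colon fixed in 10% formaldehyde at room temperature and examined by H&E histology.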

Mus musculus [14] = experiment: Acute toxicity in Kunming mouse assessed as change in body weight at 250 mg/kg, po; format: organism-based; design: dose 250 mg/kg, route oral; details: in vivo; procedure, shortened: as §5
Mus musculus [15] = experiment: Acute toxicity in Kunming mouse assessed as kidney damage upto 5000 mg/kg, po after 14 days by hematoxylin and eosin staining; format: organism-based; design: dose 5000 mg/kg, route oral; details: in vivo, 336 h; procedure, shortened: as §5
Rattus norvegicus [16] = experiment: Toxicity in hyperlipidemic Sprague-Dawley rat assessed as weight loss at 100 mg/kg, po daily twice for 30 days; format: organism-based; design: dose 100 mg/kg, route oral; details: in vivo, 720 h
Procedure, shortened: (§6)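 Hyperlipidemic Sprague-Dawley rats (HFHC diet 8 weeks) gavaged with saline suspension, 100 (mg/kg)/day twice daily, 30 days. Body weight and food intake monitored; fasted blood before and after treatment assayed with commercial kits for AST, ALT, BUN and creatinine; mean and sd.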

Rattus norvegicus [17] = experiment: Induction of LDLR mRNA expression in hyperlipidemic Sprague-Dawley rat liver at 100 mg/kg, po daily twice for 30 days by RT-PCR relative to control; format: functional; procedure, shortened: as §3
Mus musculus [18] = experiment: Acute toxicity in Kunming mouse assessed as change in body weight at 1000 mg/kg, po; format: organism-based; design: dose 1000 mg/kg, route oral; details: in vivo; procedure, shortened: as §5
Rattus norvegicus [19] = experiment: Reduction of blood low density lipoprotein cholesterol level in hyperlipidemic Sprague-Dawley rat at 100 mg/kg, po daily twice for 17 days relative to control; format: functional; design: scale not given: the % may be the effect or the level left
Procedure, shortened: (§7)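 Hyperlipidemic Sprague-Dawley rats (HFHC diet 8 weeks) untreated (n = 6) or gavaged twice daily with saline suspension at 100 or 300 (mg/kg)/day (n = 8 each) for 17 days; fasted tail-snip blood at end point; total cholesterol and LDL-c by commercial kits, relative to untreated control.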

Mus musculus [20] = experiment: Acute toxicity in Kunming mouse assessed as colon damage upto 5000 mg/kg, po after 14 days by hematoxylin and eosin staining; format: organism-based; design: dose 5000 mg/kg, route oral; details: in vivo, 336 h; procedure, shortened: as §5
Rattus norvegicus [21] = experiment: Toxicity in hyperlipidemic Sprague-Dawley rat assessed as liver and kidney function abnormalities at 100 mg/kg, po daily twice for 30 days; format: organism-based; design: dose 100 mg/kg, route oral; details: in vivo, 720 h; procedure, shortened: as §6
Mus musculus [22] = experiment: Acute toxicity in po dosed Kunming mouse assessed as lung damage upto 5000 mg/kg, po after 14 days by hematoxylin and eosin staining; format: organism-based; design: dose 5000 mg/kg, route oral; details: in vivo, 336 h; procedure, shortened: as §5
Rattus norvegicus [23] = experiment: Toxicity in hyperlipidemic Sprague-Dawley rat assessed as food intake reduction at 100 mg/kg, po daily twice for 30 days; format: organism-based; design: dose 100 mg/kg, route oral; details: in vivo, 720 h; procedure, shortened: as §6
Rattus norvegicus [24] = experiment: Reduction of blood cholesterol level in hyperlipidemic Sprague-Dawley rat at 100 mg/kg, po daily twice for 17 days relative to control; format: functional; design: scale not given: the % may be the effect or the level left; procedure, shortened: as §7
Mus musculus [25] = experiment: Acute toxicity in po dosed Kunming mouse after 14 days; format: organism-based; details: in vivo, 336 h; procedure, shortened: as §5
Rattus norvegicus [26] = experiment: Induction of LDLR mRNA expression in hyperlipidemic Sprague-Dawley rat liver at 300 mg/kg, po daily twice for 17 days by RT-PCR relative to control; format: functional; procedure, shortened: as §4
Rattus norvegicus [27] = experiment: Reduction of blood cholesterol level in hyperlipidemic Sprague-Dawley rat at 300 mg/kg, po daily twice for 17 days relative to control; format: functional; design: scale not given: the % may be the effect or the level left; procedure, shortened: as §7
Mus musculus [28] = experiment: Acute toxicity in Kunming mouse assessed as brain damage upto 5000 mg/kg, po after 14 days by hematoxylin and eosin staining; format: organism-based; design: dose 5000 mg/kg, route oral; details: in vivo, 336 h; procedure, shortened: as §5
Mus musculus [29] = experiment: Acute toxicity in Kunming mouse assessed as heart damage upto 5000 mg/kg, po after 14 days by hematoxylin and eosin staining; format: organism-based; design: dose 5000 mg/kg, route oral; details: in vivo, 336 h; procedure, shortened: as §5
Rattus norvegicus [30] = experiment: Reduction of blood low density lipoprotein cholesterol level in hyperlipidemic Sprague-Dawley rat at 300 mg/kg, po daily twice for 17 days relative to control; format: functional; design: scale not given: the % may be the effect or the level left; procedure, shortened: as §7

With `CC[N+]12CCc3cc4c(cc3C1Cc1ccc(OC)c(OC)c1C2)OCO4.[Br-]` (stereo unspecified) the “fold change (FC)” value (HepG2 [1]) was 1.
With `COc1cc2c(cc1OC)C[N+]1(Cc3ccccc3)CCc3cc4c(cc3C1C2)OCO4.[Br-]` (stereo unspecified) the “fold change (FC)” value (HepG2 [1]) was 0.9.
For `COc1ccc2c(Cc3ccccc3)c3[n+](cc2c1OC)CCc1cc2c(cc1-3)OCO2.[Br-]`, the “fold change (FC)” value (HepG2 [1]) was 1.4.
With `CCCCCCc1c2[n+](cc3cc(OC)c(OC)cc13)CCc1cc3c(cc1-2)OCO3.[Cl-]` the “fold change (FC)” value (HepG2 [1]) was 1.1.
For `COc1ccc2cc3[n+](cc2c1OC)CCc1cc2c(cc1-3)OCO2.[Cl-]` [BERBERINE CHLORIDE], the Activity (Bel-7402) was “Active”, the Activity (Rattus norvegicus [2]) was “tde” and the Activity (Rattus norvegicus [3]) was “tde”. For the same molecule, the “fold change (FC)” value (HepG2 [1]) was 2.2, the Activity (Rattus norvegicus [4]) was 31.6% and the Activity (Mus musculus [5]) was 23.9%. The Activity (Rattus norvegicus [6]) was “inactive”, the half-life [7] was 2.94 h and the Activity (Mus musculus [8]) was 16.7%. The Activity (HepG2 [9]) was “Active” and the Activity (Rattus norvegicus [10]) was 27.4%.
For `COc1ccc2c(c1OC)CN1CCc3cc4c(cc3[C@@H]1C2)OCO4` [CANADINE], the “fold change (FC)” value (HepG2 [1]) was 1.
In the case of `COc1cc2c(cc1O)-c1cc3ccc(OC)c(OC)c3c[n+]1CC2.[I-]` [COLUMBAMINE IODIDE], the “fold change (FC)” value (HepG2 [1]) is reported as 1.
For `COc1cc2cc3[n+](cc2cc1OC)CCc1cc2c(cc1-3)OCO2.[Cl-]` [PSEUDOBERBERINE], the Activity (Rattus norvegicus [11]) was “Active”, the “fold change (FC)” value (Mus musculus [12]) was 3.2 and the Activity (Mus musculus [13]) was “Non-toxic”. The Activity (Mus musculus [14]) was “Non-toxic”, the Activity (Rattus norvegicus [2]) was “tde” and the Activity (Rattus norvegicus [3]) was “tde”. The Activity (Mus musculus [15]) was “Non-toxic”, the “fold change (FC)” value (HepG2 [1]) was 3.5 and the Activity (Rattus norvegicus [4]) was 49.4%. For the same molecule, the Activity (Rattus norvegicus [16]) was “Non-toxic”, the “fold change (FC)” value (Rattus norvegicus [17]) was 2.9 and the Activity (Mus musculus [5]) was 39%. For the same molecule, the Activity (Rattus norvegicus [6]) was “inactive”, the Activity (Mus musculus [18]) was “Non-toxic” and the Activity (Rattus norvegicus [19]) was 31%. For the same molecule, the Activity (Mus musculus [20]) was “Non-toxic”, the Activity (Mus musculus [8]) was 29.7% and the Activity (Rattus norvegicus [21]) was “Non-toxic”. The Activity (Mus musculus [22]) was “Non-toxic”, the Activity (Rattus norvegicus [23]) was “Non-toxic” and the Activity (Rattus norvegicus [24]) was 28.5%. The Activity (Mus musculus [25]) was “Non-toxic”, the “fold change (FC)” value (Rattus norvegicus [26]) was 4.8 and the Activity (Rattus norvegicus [27]) was 46.3%. The Activity (Mus musculus [28]) was “Non-toxic”, the Activity (HepG2 [9]) was “Active” and the Activity (Mus musculus [29]) was “Non-toxic”. The Activity (Rattus norvegicus [10]) was 42.6% and the Activity (Rattus norvegicus [30]) was 53.6%.
